This passage reports IC50 results from ChEMBL document CHEMBL1177850, “Design, synthesis and antiproliferative activity of styryl lactones related to (+)-goniofufurone” (Eur J Med Chem, 2010).

What all share (assay type): functional, cell-based
The test system of experiment [1] is HeLa. In words: Antiproliferative activity against human HeLa cells after 72 hrs by MTT assay. The essentials:
(§1)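 Seeded at 5 × 10^3 cells/well in 96-well plates after harvesting in exponential growth and trypan blue counting. MRC-5 are normal foetal lung fibroblasts. Exposure was 72 h, with MTT colorimetric read-out. Results are means (SD) of three independent experiments done in quadruplicate.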
For orientation: Tetrazolium assays rely on reduction of a dye to a coloured formazan, in cell work by metabolically active cells.

The subject of experiment [2] is MRC5. The experiment is described as follows: Antiproliferative activity against human MRC5 cells after 72 hrs by MTT assay. As to conditions: MRC5, 72 h. The essentials:
as §1

Experiment [3] concerns HL-60. The experiment is described as follows: Antiproliferative activity against human HL60 cells after 72 hrs by MTT assay. As to conditions: HL-60, 72 h. The essentials:
(§2)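 Exponentially growing cells were counted by trypan blue exclusion and seeded at 10^4 cells/well in 96-well plates to keep growth logarithmic. Cells were exposed to compound for 72 h, then read by tetrazolium (MTT) colorimetry. IC50 is the concentration giving 50% growth inhibition versus untreated control. Values are means (SD) of three independent experiments, each in quadruplicate.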

Experiment [4] relates to K562. The experiment is described as follows: Antiproliferative activity against human K562 cells after 72 hrs by MTT assay. As to conditions: K562, 72 h. The essentials: (§3)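 Exponentially growing cells were counted by trypan blue exclusion and seeded at 10^4 cells/well in 96-well plates to keep growth logarithmic. Cells were exposed to compound for 72 h, then read by tetrazolium (MTT) colorimetry. Values are means (SD) of three independent experiments, each in quadruplicate.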

In experiment [5] the test system is Raji. The experiment is described as follows: Antiproliferative activity against human Raji cells after 72 hrs by MTT assay. The essentials:
as §3

The subject of experiment [6] is Jurkat. In words: Antiproliferative activity against human Jurkat cells after 72 hrs by MTT assay. The essentials:
as §2

The structures appear in SMILES notation. A value given as a limit tells only on which side of the number the result lay.

As a reminder, the IC50 is the concentration that gives 50% inhibition. A high value points to weaker potency. Consider `O=C1CC[C@@H]([C@@H](O)[C@H](O)[C@H](O)c2ccccc2)O1`, for which the IC50 in experiment [1] was 2340 nM; in experiment [2], > 100000 nM; in experiment [3], 90 nM; in experiment [4], 540 nM; in experiment [5] it was 2210 nM; in experiment [6] it was 2230 nM.

With `O=C1C[C@H]2O[C@H]([C@H](OC(=O)c3ccccc3)c3ccccc3)[C@H](O)[C@H]2O1`, the 50% inhibitory concentration (IC50) in experiment [1] is 5690 nM; in experiment [2], > 100000 nM; in experiment [3], 120 nM; in experiment [4], 230 nM; in experiment [5], 1010 nM; in experiment [6], 360 nM.

For `O=C1C[C@H]2O[C@H]([C@H](O)c3ccccc3)[C@H](O)[C@H]2O1`, the concentration for half-maximal inhibition (IC50) was 8320 nM in experiment [1]; > 100000 nM in experiment [2]; > 100000 nM in experiment [3]; 410 nM in experiment [4]; 18400 nM in experiment [5]; 32500 nM in experiment [6].

Regarding `O=C1CC2O[C@H](Cc3ccccc3)C(O)C2O1` (single isomer, unassigned), the IC50 in experiment [1] is 4420 nM; in experiment [2], > 100000 nM; in experiment [3] it was 43800 nM; in experiment [4], 510 nM; in experiment [5], 1030 nM; in experiment [6], 2520 nM.

For the compound `O=C(/C=C/c1ccccc1)O[C@H](c1ccccc1)[C@H]1O[C@@H]2CC(=O)O[C@@H]2[C@H]1O` [(+)-CRASSALACTONE C], the IC50 in experiment [2] was > 100000 nM; in experiment [3], > 100000 nM; in experiment [4] it was 3560 nM.
